Source: ChEMBL document CHEMBL1124216, “A novel class of potential central nervous system agents. 3-Phenyl-2-(1-piperazinyl)-5H-1-benzazepines” (1988)

Tests used:
Format in all cases: functional
Mus musculus [1] = assay: Antimaximal electroshock seizure (MES) activity in mice after peroral administration of 10 mg/kg of compound; 0/5; settings: route oral
Mus musculus [2] = assay: Antimaximal electroshock seizure (MES) activity in mice after peroral administration of 100 mg/kg of compound; 4/5; settings: route oral
Mus musculus [3] = assay: Antiexploratory activity (EXPL) of mice determined by an antimex activity meter, 100 mg/kg of dose was administered perorally; Potent inhibition; settings: route oral
Mus musculus [4] = assay: Antiexploratory activity (EXPL) of mice determined by an antimex activity meter, 10 mg/kg of dose was administered perorally; No inhibition; settings: route oral
Mus musculus [5] = assay: Antitremorine activity(TRM) of mice after peroral administration of 100 mg/kg of compound; Moderate inhibition (51-71%); settings: route oral
Mus musculus [6] = assay: Antitreserpine activity(RES) of mice after peroral administration of 100 mg/kg of compound; Moderate inhibition (51-71%); settings: route oral
Mus musculus [7] = assay: Antimaximal electroshock seizure (MES) activity in mice after peroral administration of 100 mg/kg of compound; 0/5; settings: route oral
Mus musculus [8] = assay: Antireserpine activity (RES) of mice after peroral administration of mg/kg of compound; Slight inhibition (31-50%)
Mus musculus [9] = assay: Antiexploratory activity (EXPL) of mice determined by an antimex activity meter, 50 mg/kg of dose was administered perorally; No inhibition; settings: route oral
Mus musculus [10] = assay: Antiexploratory activity (EXPL) of mice determined by an antimex activity meter, 100 mg/kg of dose was administered perorally; Moderate inhibition (51-71%); settings: route oral
Mus musculus [11] = assay: Antireserpine activity (RES) of mice after peroral administration of 100 mg/kg of compound; Moderate inhibition (51-71%); settings: route oral
Mus musculus [12] = assay: Antitremorine activity(TRM) of mice after peroral administration of 100 mg/kg of compound; Slight inhibition (31-50%); settings: route oral
Mus musculus [13] = assay: Antipentylene tetrazole activity was determined in mice when administered perorally; settings: po
Procedure, shortened: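 Groups of five male Std-ddY mice received compound orally in 0.5% tragacanth, then pentylenetetrazole 175 mg/kg ip. Blockade of the tonic extensor component scored as anticonvulsant. ED50 was the dose protecting 50% of animals (Litchfield-Wilcoxon).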

Mus musculus [14] = assay: Antimaximal electroshock seizure activity was determined in mice when administered perorally; settings: po
Mus musculus [15] = assay: Antiexploratory activity (EXPL) of mice determined by an antimex activity meter,100 mg/kg of dose was administered perorally; No inhibition
Mus musculus [16] = assay: Antitremorine activity(TRM) of mice after peroral administration of 10 mg/kg of compound; No inhibition; settings: route oral
Mus musculus [17] = assay: Antitremorine activity(TRM) of mice after peroral administration of 100 mg/kg of compound; settings: route oral
Mus musculus [18] = assay: Antireserpine activity (RES) of mice after peroral administration of 100 mg/kg of compound; No inhibition; settings: route oral

How did the Activity (Mus musculus [1]) turn out when `COc1ccc2c(c1)CC=C(c1ccccc1)C(N1CCN(C)CC1)=N2.Cl.Cl` was run?
The Activity was 0.

And the Activity (Mus musculus [2])?
Its Activity is 4.

And the inhibition in vivo at 100 mg/kg (Mus musculus [3])?
The inhibition in vivo at 100 mg/kg was over 71%.

And the inhibition in vivo at 10 mg/kg (Mus musculus [4])?
The inhibition in vivo at 10 mg/kg was under 30%.

And the inhibition in vivo at 100 mg/kg (Mus musculus [5])?
The inhibition in vivo at 100 mg/kg was 51%.

And the inhibition in vivo at 100 mg/kg (Mus musculus [6])?
Its inhibition in vivo at 100 mg/kg is 51%.

What does the source list for `Cl.Cl.OCCN1CCN(C2=Nc3ccccc3CC=C2c2cccc(Cl)c2)CC1`?
Activity (Mus musculus [7]): 0; Inhibition (Mus musculus [8]): 31%; inhibition in vivo at 50 mg/kg (Mus musculus [9]): < 30%

Which results are given for `CN1CCN(C2=Nc3ccccc3CC=C2c2ccccc2Cl)CC1.Cl.Cl`?
Activity (Mus musculus [7]): 0; inhibition in vivo at 100 mg/kg (Mus musculus [10]): 51%; inhibition in vivo at 100 mg/kg (Mus musculus [11]): 51%; inhibition in vivo at 100 mg/kg (Mus musculus [12]): 31%

`CCN1CCN(C2=Nc3ccc(C)cc3CC=C2c2ccccc2)CC1.Cl.Cl` was tested. Which Activity (Mus musculus [1]) did it give?
The Activity was 0.

What about the ED50 (Mus musculus [13]) of the same compound?
The ED50 was 32.3 mg/kg.

And the Activity (Mus musculus [2])?
Its Activity is 4.

What about the ED50 (Mus musculus [14]) of the same compound?
The ED50 was 70.2 mg/kg.

And the Inhibition (Mus musculus [15])?
The Inhibition was under 30%.

What about the inhibition in vivo at 10 mg/kg (Mus musculus [16]) of the same compound?
Its inhibition in vivo at 10 mg/kg is under 30%.

What about the inhibition in vivo at 100 mg/kg (Mus musculus [17]) of the same compound?
The inhibition in vivo at 100 mg/kg was over 71%.

What about the inhibition in vivo at 100 mg/kg (Mus musculus [18]) of the same compound?
Its inhibition in vivo at 100 mg/kg is under 30%.
